From PubChem BioAssay come the findings set out here.

Active and inactive are the calls of the source.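 Rule for the calls, unless noted: active = viability at or below 30% in both replicate assays; inconclusive = viability at or below 30% in just one of the two assays; inactive = the rest.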

For orientation: viability means a read-out of living cells in per cent, often relative to untreated cells. As a reminder, the inhibition is the drop in the measured response relative to a control, in per cent.

Assay [1] can be described thus: reducers of endogenous Her2 protein level, primary screen, SKBR3 breast tumor cells, AlphaScreen, ATP viability (AID 461;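 active = Her2 level under about 52% in both replicate screens, with viability over 70% of control, limit read from the data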;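 for Her2 level: lower value means less Her2 protein in the cells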;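 for viability: percent of carrier control wells set as 100% viability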). The settings on record: 18-24 h, measured here: SKBR3 viability, ATP luminescence, at 10 µM.
Assay [2] concerns the target Receptor tyrosine-protein kinase erbB-2 (Homo sapiens) (UniProt P04626). Described as above. The settings on record: 18-24 h, at 10 µM, stronger effect = lower value.
A short description of assay [3]: SK-BR-3 cell growth inhibitors, pilot screen, 24 h, human (AID 572;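 active = viability at or below 10% of carrier control in both of two separate runs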;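 note: compound exposure lasted between 18 and 24 h rather than exactly 24 h; 100% = carrier-treated control wells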). Conditions: SK-BR-3 viability, CellTiter-Glo luminescence, at 10 µM, stronger effect = lower value. For orientation: In ATP-based viability assays light output follows the ATP content of the culture.
Assay [4] is described as follows: HUVEC growth inhibition – cell-based, human, primary screen (AID 575).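 Note: 100% = median of untreated cell wells with 0.1% DMSO on each plate.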 The settings on record: HUVEC proliferation, CellTiter-Glo luminescence, 72 h; at 10 µM; stronger effect = lower value. In outline: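 Test system: primary human umbilical vein endothelial cells. Quantity: 1250 cells/well. Compound: single 10 µM dose, 0.1% DMSO, from 5x medium stock. Timing: 72 h treatment at 37 °C. Detection: ATP-based CellTiter-Glo luminescent read. Benchmarks: vehicle and MePR control wells. Format: 384-well plates coated with collagen.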

Assay [5] can be described thus: growth inhibitors of H69AR lung tumor, primary screen, human, duplicate replicates (AID 580;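 active = viability at or under a set limit in both replicates, limit being median viability minus 3 SD, cut at about 48% in these data, passing the limit was not always enough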;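 note: 100% = mean luminescence of untreated wells and 0% = no signal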). The settings on record: H69AR lung tumor cells viability, ATP luminescence, 72 h; at 10 µM; stronger effect = lower value.
Assay [6] is described as follows: reversal of MRP1-mediated doxorubicin resistance, pilot screen, H69AR cells, doxorubicin co-treatment (AID 601;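 active = viability loss from added drug above about 55%, and viability with drug at most 40%, in both replicates, limit read from the data, passing the limit was not always enough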). The settings on record: CellTiter-Glo, 72 h, at 10 µM; for differential viability (reversal): stronger effect = higher value.
The nature of assay [7]: 384-well plate pilot, post-Golgi transport modulator project, inhibition of yeast transport mutant growth (AID 636; in the data active = inhibition above about 31%). The settings on record: absorbance 615 nm, about 18 h, stronger effect = higher value.
A short description of assay [8]: growth suppression of yeast trafficking mutant, preliminary HTS, modulators of trafficking downstream of Golgi apparatus project, 1536-format plate, OD 615 nm (AID 637; in the data active = inhibition above about 30%). Conditions: yeast transport mutant growth, absorbance 615 nm, 18 h; stronger effect = higher value.
Where [9] appears, read: H69AR cells + 2 uM doxorubicin, measured here: viability with 2 uM doxorubicin, stronger effect = lower value.
Where [10] appears, read: H69AR cells, compound alone cytotoxicity.

Chain of Receptor tyrosine-protein kinase erbB-2 (Homo sapiens) (P04626 whole entry, looked up): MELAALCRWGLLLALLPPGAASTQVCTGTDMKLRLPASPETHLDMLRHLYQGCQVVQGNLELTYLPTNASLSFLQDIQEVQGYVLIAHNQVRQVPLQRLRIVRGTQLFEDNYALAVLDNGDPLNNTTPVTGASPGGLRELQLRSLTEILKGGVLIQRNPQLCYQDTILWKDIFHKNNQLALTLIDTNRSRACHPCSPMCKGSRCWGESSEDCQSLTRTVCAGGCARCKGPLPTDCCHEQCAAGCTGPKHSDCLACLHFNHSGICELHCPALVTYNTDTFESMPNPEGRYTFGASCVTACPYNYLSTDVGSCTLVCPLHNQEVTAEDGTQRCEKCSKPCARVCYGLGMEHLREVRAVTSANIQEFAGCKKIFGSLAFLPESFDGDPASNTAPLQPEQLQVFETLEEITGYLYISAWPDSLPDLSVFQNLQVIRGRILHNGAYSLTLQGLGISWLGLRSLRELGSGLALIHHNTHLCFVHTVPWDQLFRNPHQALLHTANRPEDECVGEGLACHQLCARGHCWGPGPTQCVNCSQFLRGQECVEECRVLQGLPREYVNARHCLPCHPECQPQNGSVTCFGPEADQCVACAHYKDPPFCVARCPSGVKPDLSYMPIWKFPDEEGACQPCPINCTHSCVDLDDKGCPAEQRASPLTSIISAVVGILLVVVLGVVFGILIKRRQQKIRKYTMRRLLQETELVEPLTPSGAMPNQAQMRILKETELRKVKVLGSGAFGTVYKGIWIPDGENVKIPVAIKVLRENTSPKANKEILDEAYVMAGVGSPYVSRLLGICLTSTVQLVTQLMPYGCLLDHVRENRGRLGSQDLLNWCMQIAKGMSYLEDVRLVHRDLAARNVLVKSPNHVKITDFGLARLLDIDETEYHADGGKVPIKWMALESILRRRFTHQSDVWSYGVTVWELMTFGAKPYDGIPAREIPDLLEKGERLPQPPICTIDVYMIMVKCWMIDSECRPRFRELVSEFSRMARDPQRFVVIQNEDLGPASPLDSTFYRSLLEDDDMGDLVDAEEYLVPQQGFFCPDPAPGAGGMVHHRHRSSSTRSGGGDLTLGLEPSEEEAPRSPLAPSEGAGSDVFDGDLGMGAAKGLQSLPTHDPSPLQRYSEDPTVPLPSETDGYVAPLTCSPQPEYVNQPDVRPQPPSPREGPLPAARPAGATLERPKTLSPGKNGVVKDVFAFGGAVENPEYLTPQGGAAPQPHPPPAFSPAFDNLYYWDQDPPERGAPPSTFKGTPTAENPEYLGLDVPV

With `O=c1c(-c2ccc(Br)cc2)coc2c(CN3CCOCC3)c(O)ccc12`, the viability was 85.5% in assay [1]; 85.5% (inactive) in assay [3]; 101% (inactive) in assay [4]; 92.2% (inactive) in assay [5]; 96.5% in assay [6] (setting [9]); 92.2% in assay [6] (setting [10]). The Her2 level in assay [2] is 80.5% (inactive). For the same compound, the differential viability (reversal) in assay [6] (H69AR cells + 2 uM doxorubicin) was -4.24% (inactive). The inhibition in assay [7] is -3.33% (inactive); in assay [8], -2.22% (inactive).
As to `O=C(CSc1nnc(Cc2cc(=O)[nH]c(=O)[nH]2)n1-c1ccccc1)NCC1CCCO1` (stereo not given), the viability in assay [1] is 99%; in assay [3], 99% (inactive); in assay [4], 96.1% (inactive); in assay [5], 98.4% (inactive); in assay [6] (setting [9]), 95.4%; in assay [6] (setting [10]) it was 98.4%. The Her2 level in assay [2] was 84.5% (inactive). Also, the differential viability (reversal) in assay [6] (H69AR cells + 2 uM doxorubicin) was 3.05% (inactive). The inhibition in assay [7] was -6.8% (inactive); in assay [8], -1.11% (inactive).
In the case of `CCOC(=O)c1ccc(NC(=O)CCNc2c(N3CCCC3)c(=O)c2=O)cc1`, the viability was 104% in assay [1]; 104% (inactive) in assay [3]; 91.6% (inactive) in assay [4]; 98.3% (inactive) in assay [5]; 98% in assay [6] (setting [9]); 98.3% in assay [6] (setting [10]). Also, in assay [2], the Her2 level is 96.5% (inactive). Besides, the differential viability (reversal) in assay [6] (H69AR cells + 2 uM doxorubicin) was 0.27% (inactive). Also, the inhibition was -2.5% (inactive) in assay [7] and 0.18% (inactive) in assay [8].
With `CCOC(=O)C1CCN(C(=O)C2(NC(=O)Nc3ccccc3Cl)CCCCC2)CC1`, the viability in assay [1] is 133%; in assay [3], 133% (inactive); in assay [4], 105% (inactive); in assay [5] it was 87.9% (inactive); in assay [6] (setting [9]) it was 80.2%; in assay [6] (setting [10]) it was 87.9%. Further, the Her2 level in assay [2] was 98% (inactive). The differential viability (reversal) in assay [6] (H69AR cells + 2 uM doxorubicin) is 7.69% (inactive). The figures for the inhibition in assay [7] and in assay [8] were -1.95% (inactive) and -1.11% (inactive), respectively.
`CCCCOc1cc(=O)[nH]c(=O)[nH]1`: the viability is 108% in assay [1]; 108% (inactive) in assay [3]; 95.2% (inactive) in assay [4]; 102% (inactive) in assay [5]; 93.4% in assay [6] (setting [9]); 102% in assay [6] (setting [10]). In assay [2], the Her2 level was 99% (inactive). The differential viability (reversal) in assay [6] (H69AR cells + 2 uM doxorubicin) is 8.32% (inactive). Moreover, the inhibition in assay [7] is -2.11% (inactive); in assay [8], -7.33% (inactive).
With `CCOC(=O)c1[nH]c2ccccc2c1NC(=O)C(C)(C)C`, the viability is 102% in assay [1]; 102% (inactive) in assay [3]; 80.6% (inactive) in assay [4]; 96.6% (inactive) in assay [5]; 94.2% in assay [6] (setting [9]); 96.6% in assay [6] (setting [10]). Besides, the Her2 level in assay [2] is 96% (inactive). Moreover, the differential viability (reversal) in assay [6] (H69AR cells + 2 uM doxorubicin) was 2.35% (inactive). Further, the inhibition in assay [7] was -5.33% (inactive); in assay [8], 1.67% (inactive).
Turning to `CCOc1ccccc1NC(=O)NC1CCN(CC(=O)Nc2ccc3c(c2)OCCO3)CC1`, the viability is 119% in assay [1]; 119% (inactive) in assay [3]; 73.9% (inactive) in assay [4]; 86.8% (inactive) in assay [5]; 94.3% in assay [6] (setting [9]); 86.8% in assay [6] (setting [10]). Besides, in assay [2], the Her2 level was 97% (inactive). Further, the differential viability (reversal) in assay [6] (H69AR cells + 2 uM doxorubicin) is -7.47% (inactive). Besides, the inhibition in assay [7] is -0.39% (inactive); in assay [8], 7.54% (inactive).
In the case of `Cc1ccc(S(=O)(=O)N2CCN(CCO)CC2)cc1-c1nnc2c3ccccc3c(C)nn12`, the viability is 104% in assay [1]; 104% (inactive) in assay [3]; 99.4% (inactive) in assay [4]; 96.2% (inactive) in assay [5]; 94.2% in assay [6] (setting [9]); 96.2% in assay [6] (setting [10]). For the same compound, the Her2 level in assay [2] is 94% (inactive). For the same compound, the differential viability (reversal) in assay [6] (H69AR cells + 2 uM doxorubicin) was 2.01% (inactive). The inhibition in assay [7] is -5.07% (inactive); in assay [8], -2.79% (inactive).
As for `Cc1nnc2sc(-c3cccc(NC(=O)c4cccnc4)c3)nn12`, the viability in assay [1] was 87.5%; in assay [3], 87.5% (inactive); in assay [4], 90.2% (inactive); in assay [5] it was 87.8% (inactive); in assay [6] (setting [9]), 96.7%; in assay [6] (setting [10]), 87.8%. Also, the Her2 level in assay [2] was 104% (inactive). For the same compound, the differential viability (reversal) in assay [6] (H69AR cells + 2 uM doxorubicin) is -8.91% (inactive). The inhibition in assay [7] is -2.7% (inactive); in assay [8], 36.7% (active).
Regarding `Cc1cccc(C)c1OCc1nnc2c3cnn(C)c3ncn12`, the viability is 100% in assay [1]; 100% (inactive) in assay [3]; 105% (inactive) in assay [4]; 91.9% (inactive) in assay [5]; 94% in assay [6] (setting [9]); 91.9% in assay [6] (setting [10]). Besides, the Her2 level in assay [2] is 138% (inactive). Further, the differential viability (reversal) in assay [6] (H69AR cells + 2 uM doxorubicin) is -2.03% (inactive). In addition, the inhibition was -2.11% (inactive) in assay [7] and -4.59% (inactive) in assay [8].
On to `Cc1ccsc1C(C(=O)NC1CCCCC1)N(C(=O)Cc1cccs1)C1CC1` (stereo not given), for which the viability is 97.5% in assay [1]; 97.5% (inactive) in assay [3]; 89.2% (inactive) in assay [4]; 86.4% (inactive) in assay [5]; 77.1% in assay [6] (setting [9]); 86.4% in assay [6] (setting [10]). The Her2 level in assay [2] is 125% (inactive). The differential viability (reversal) in assay [6] (H69AR cells + 2 uM doxorubicin) was 9.3% (inactive). Moreover, the results for the inhibition in assay [7] and in assay [8] were -4.87% (inactive) and -4% (inactive), respectively.
For `CCSc1cc(C2C(C(=O)OC)=C(C)NC3=C2C(=O)CCC3)c(C)o1` (stereo not given), the viability is 79% in assay [1]; 79% (inactive) in assay [3]; 109% (inactive) in assay [4]; 84.5% (inactive) in assay [5]; 78.8% in assay [6] (setting [9]); 84.5% in assay [6] (setting [10]). Also, in assay [2], the Her2 level was 90% (inactive). Besides, the differential viability (reversal) in assay [6] (H69AR cells + 2 uM doxorubicin) was 5.68% (inactive). For the same compound, the inhibition in assay [7] is -6.8% (inactive); in assay [8], 3.93% (inactive).
With `Cc1ccc(CS(=O)(=O)CCC(=O)NCC2CCCO2)cc1` (stereo not given), the viability in assay [1] is 96.5%; in assay [3] it was 96.5% (inactive); in assay [4], 116% (inactive); in assay [5], 93.3% (inactive); in assay [6] (setting [9]), 90.7%; in assay [6] (setting [10]), 93.3%. Further, in assay [2], the Her2 level was 106% (inactive). For the same compound, the differential viability (reversal) in assay [6] (H69AR cells + 2 uM doxorubicin) was 2.6% (inactive). For the same compound, the results for the inhibition in assay [7] and in assay [8] were -7.03% (inactive) and 7.5% (inactive), respectively.
Regarding `CC(=O)N1CCN(C(=O)COc2ccc(Br)cc2)CC1`, the viability in assay [1] is 108%; in assay [3] it was 108% (inactive); in assay [4] it was 113% (inactive); in assay [5], 105% (inactive); in assay [6] (setting [9]) it was 84.6%; in assay [6] (setting [10]), 105%. Besides, in assay [2], the Her2 level was 92.5% (inactive). Further, in assay [6] (H69AR cells + 2 uM doxorubicin), the differential viability (reversal) is 20.5% (inactive). The figures for the inhibition in assay [7] and in assay [8] were -2.03% (inactive) and 0.16% (inactive), respectively.
Consider `CCC(Sc1nc(-c2ccccc2)c(C#N)c(=O)[nH]1)C(=O)Nc1cc(C)on1` (stereo not given), for which the viability in assay [1] is 90.5%; in assay [3] it was 90.5% (inactive); in assay [4], 83% (inactive); in assay [5], 101% (inactive); in assay [6] (setting [9]) it was 101%; in assay [6] (setting [10]) it was 101%. Besides, the Her2 level in assay [2] was 111% (inactive). In addition, in assay [6] (H69AR cells + 2 uM doxorubicin), the differential viability (reversal) was 0.62% (inactive). Also, the inhibition in assay [7] was -1.54% (inactive); in assay [8], -8.67% (inactive).
Turning to `CCCCSc1nc2c(cnn2-c2ccc(Cl)cc2)c(=O)[nH]1`, the viability in assay [1] was 93%; in assay [3] it was 93% (inactive); in assay [4], 85.5% (inactive); in assay [5], 75.1% (inactive); in assay [6] (setting [9]), 72.1%; in assay [6] (setting [10]), 75.1%. Besides, the Her2 level in assay [2] is 83.5% (inactive). The differential viability (reversal) in assay [6] (H69AR cells + 2 uM doxorubicin) was 2.96% (inactive). The inhibition in assay [7] was -4.93% (inactive); in assay [8], 7.38% (inactive).
